High-throughput results: PubChem BioAssay, several laboratories
Shown are actives, neighbours in structure and some others; about 1.3% of the full set was active somewhere.
Arr AP2 block – human beta-arrestin and AP2 interaction inhibition | FITC-arrestin peptide / GST-AP2 beads, flow cytometry; AP2 beta2 appendage carries R879A mutation | inhibition, % at 10 µM | actives 0.31% (n = 340,000);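 active = inhibition above a set limit, near 3 SD of compounds lacking own fluorescence, cut at about 54% in these data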;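 note: plate controls were DMSO wells for no effect and 5 µM unlabelled arrestin peptide for full effect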
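Assay system: GST-AP2 R879A bound to glutathione beads, E. coli-expressed; Medium: PBS with 0.05% Tween 20 and 0.1% BSA; Also added: fluorescein-tagged arrestin peptide at 50 nM final; Timing: 12 min plus 1 h, RT; Measured by: flow cytometry, FL1 (488/535 nm); Evaluation: percent drop in bead-associated FITC signal.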
NTR1 agonist – activates human neurotensin receptor 1; AID 493036; NTR1-U2OS beta-arrestin-GFP spot imaging, agonist mode; activation, % at 20 µM; P30989; actives 0.17% (n = 330,000);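 active = activation at or above 40% of the spot to cytoplasm intensity ratio, with at least 20 cells analyzed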;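 note: 0% = DMSO without peptide and 100% = 100 nM NTR1 peptide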
Target sequence (P30989 whole entry, looked up): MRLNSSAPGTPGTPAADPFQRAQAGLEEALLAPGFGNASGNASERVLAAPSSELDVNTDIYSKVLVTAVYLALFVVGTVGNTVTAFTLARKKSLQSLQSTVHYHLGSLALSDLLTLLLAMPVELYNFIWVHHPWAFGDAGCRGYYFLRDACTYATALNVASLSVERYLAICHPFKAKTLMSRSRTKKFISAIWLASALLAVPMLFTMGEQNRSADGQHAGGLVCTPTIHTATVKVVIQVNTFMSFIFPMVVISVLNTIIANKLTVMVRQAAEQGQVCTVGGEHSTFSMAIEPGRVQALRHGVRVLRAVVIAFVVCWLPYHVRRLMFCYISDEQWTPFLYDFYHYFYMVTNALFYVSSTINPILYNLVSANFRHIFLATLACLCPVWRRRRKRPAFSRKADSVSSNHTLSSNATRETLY
PLCg1 inh – PLC-gamma1 (human) inhibition, primary screen | inhibition, % at 12.2 µM | P19174 | purified PLC-gamma1, fluorogenic substrate, fluorescence | actives 0.84% (n = 370,000)
PLCb3 inh – blocks human PLC-beta3 enzyme activity; AID 720704; actives 0.18% (n = 370,000); inhibition, % at 12.2 µM; Purified PLC-beta3, fluorogenic substrate, fluorescence; in the data active = inhibition above about 11%;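 note: 0% = median of compound wells on plate and 100% = full blocker control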
PLCgamma1 ctr – PLC-gamma1 inhibition, counter-screen for PLC-beta3 hits; actives 3.1% (n = 3,300); purified PLC-gamma1, fluorogenic substrate, fluorescence; AID 743258; inhibition, % at 12.3 µM; shares compounds with PLCg1 inh
PLCbeta3 conf – confirmation of human PLC-beta3 inhibitors. shares compounds with PLCg1 inh. purified PLC-beta3, fluorogenic substrate fluorescence. inhibition, % at 12.3 µM. actives 1% (n = 3,300). AID 743261; in the data active = inhibition above about 11%
* hit, by the source's call; i = inactive; x = no result shown. Cut-off read from the data, not from the text of the source, unless noted: active = inhibition above about 9.5%; inactive = the rest.

SMILES | Arr AP2 block | NTR1 agonist | PLCg1 inh | PLCb3 inh | PLCgamma1 ctr | PLCbeta3 conf
CCOC(=O)NCc1ccc(S(=O)(=O)Nc2ccc(C)cc2)cc1 | 5.6 | -2.0 | 12.9* | 4.2 | -7.4 | -3.6
N#Cc1c(NC(=O)CSc2nnnn2C2CCCC2)sc2c1CCCC2 | 7.8 | 20.9 | 10.0* | -0.2 | 1.9 | -6.4
COc1ccc(CC2(CO)CCN(Cc3nc(C(C)C)cs3)CC2)cc1 | 33.8 | -1.0 | 13.3* | 7.5 | -6.0 | -1.3
Cc1cccn2c(=O)c3cc(C(=O)NCc4ccco4)c(=N)n(CCc4ccccc4)c3nc12 | 18.7 | 15.6 | -379.9 | i | x | x
CCN(Cc1cn(Cc2ccccc2)nn1)S(=O)(=O)c1ccccc1Br | x | x | 0.0 | 1.8 | x | x
O=C(NCCN1CCC(Cc2ccccc2)CC1)C1CCCN(S(=O)(=O)c2cccs2)C1 (stereo not drawn) | x | x | -0.7 | 0.2 | x | x
COC(=O)N1CCCCC1c1cc(C(=O)NCc2ccccc2)no1 (stereo not drawn) | x | x | 10.4* | 1.5 | -1.2 | -8.2
Cc1onc(-c2ccccc2)c1CNS(=O)(=O)c1cccc(Cl)c1 | 8.4 | 2.3 | 11.2* | 6.3 | -6.5 | 0.6
O=C(CSc1nnc(-c2cnccn2)n1-c1ccccc1)c1ccc(F)cc1 | x | x | -2.1 | -0.3 | x | x
Cc1nnc(N/N=C/c2ccccc2F)n1N | -3.9 | 0.3 | 12.0* | 1.2 | -3.6 | -1.5
O=C(CN1CCN(C(=O)N2CCCCC2)CC1)Nc1ccc(F)cc1 | 8.2 | 0.6 | 10.8* | -1.9 | 0.5 | -5.8
Cc1ccc(NC(=O)COC(=O)c2cc(-c3cccs3)nn2-c2ccccc2)cc1[N+](=O)[O-] | 1.9 | 1.2 | 10.7* | 4.2 | -3.9 | -6.2
C/C(=C1/SC(N2CCOCC2)=NC1=O)c1ccc(Cl)cc1 | 3.0 | -0.4 | 1.6 | 2.9 | x | x
COc1cccc(NC(=O)N2CCN(c3nnnn3-c3ccccc3)CC2)c1 | -11.5 | 0.1 | 10.5* | 5.1 | 4.9 | -0.1
CCOC(=O)[C@]12CCCC=C1N(CCCOC)C(=O)[C@@H]2CC(=O)NCc1ccc(C)o1 | x | x | 10.0* | 3.4 | 6.4 | 0.1
Cn1c(CNc2ccccc2F)nc2ccccc21 | x | x | 3.5 | 1.4 | x | x
C=C(C)CNC(=S)N/N=C/c1ccc(NC(C)=O)cc1 | 0.2 | 0.4 | 3.9 | -2.9 | x | x
C[C@H]1[C@@H](OC(=O)NC2CCC2)CC[C@@]23CCCN2C(=O)CCC[C@@H]13 | x | x | -1.1 | 0.0 | x | x
Cc1ccc(OCCCCN(C)Cc2ccccc2)c(Br)c1 | 11.3 | 0.6 | 0.3 | 4.1 | x | x
CCc1ccc(NC(=O)CSc2nnc(CC)c(CC)n2)cc1 | -14.7 | 1.6 | -1.6 | -1.2 | x | x
COC(=O)[C@]12C[C@H](CC(=O)NCc3cccc4ccccc34)C(=O)N(CCc3ccc(OC)c(OC)c3)C1=C[C@H](C(C)C)O[C@@H]2C1CC1 | x | x | 0.6 | 1.6 | x | x
CCOc1cccc(CN2CCCC(CCC(=O)NCc3ccccc3F)C2)c1O (stereo not drawn) | 20.4 | -1.2 | 11.3* | 11.4* | -6.3 | -0.3
CCN(CC)S(=O)(=O)c1ccc(NCC2COc3ccccc3O2)c([N+](=O)[O-])c1 (stereo not drawn) | 2.3 | 3.7 | 12.2* | -1.7 | -0.3 | 3.7
O=C(N/N=C\c1ccc(Cl)cc1)C1=NOC2COC3(CCN(c4ccc([N+](=O)[O-])cc4)CC3)OCC12 (stereo not drawn) | 42.4 | -0.1 | 14.2* | 12.9* | -19.0 | -24.3
CCOc1ccc(N(CC(=O)Nc2c(C)n(C)n(-c3ccccc3)c2=O)S(=O)(=O)c2ccc(C)c(C)c2)cc1 | x | x | 2.6 | -1.2 | x | x
SMILES | Arr AP2 block | NTR1 agonist | PLCg1 inh | PLCb3 inh | PLCgamma1 ctr | PLCbeta3 conf
COC(=O)[C@]12C[C@H](CC(=O)NCc3cccc(C(F)(F)F)c3)C(=O)N(Cc3cccc4ccccc34)C1=C[C@H](C(C)C)O[C@@H]2C1CC1 | x | x | -1.1 | 1.3 | x | x
O=C(C(=O)N1CCN(C(=O)c2cccs2)CC1)c1cccc(C(F)(F)F)c1 | x | x | -4.6 | 0.5 | x | x
O=C1CC(N2CCN(c3ccccc3)CC2)C(=O)N1Cc1ccc(Cl)cc1 (stereo not drawn) | 32.9 | 6.4 | 10.2* | -0.2 | -6.7 | -3.4
CC(C)(C)C1CCC(C(=O)Nc2ccccc2)CC1 (stereo not drawn) | 3.7 | 2.4 | 11.2* | 5.3 | 6.5 | 12.6*
COc1ccc(S(=O)(=O)N(C)CC(=O)Nc2ccc(C(N)=O)cc2)cc1OC | 17.8 | -0.2 | 1.1 | -1.1 | x | x
Oc1ccc(/C=N/NC(=S)Nc2cccnc2)c(O)c1O | 17.1 | x | 11.5* | -4.0 | -4.6 | -8.4
CN1CCN(CCC(=O)N/N=C/c2ccccn2)CC1 | 1.6 | -0.6 | 10.1* | 3.3 | 4.3 | -4.6
CC(SC(=S)N1CCOCC1)C(=O)O (stereo not drawn) | 20.0 | 0.5 | 12.1* | 1.9 | -5.0 | -3.0
COc1ccc(-c2cc(CNC(=O)CN3CCN(C)CC3)on2)cc1 | 6.2 | -1.1 | 9.5* | -368.8 | -7.3 | -1.9
Cc1onc(-c2ccccc2)c1C(=O)NC(=S)NNC(=O)c1cccnc1 | 1.9 | 0.3 | 10.5* | 4.7 | -2.2 | -0.9
CCN1CCN(CC(=O)NC2CCCC2)C(=O)C1=O | 4.3 | -0.9 | 13.1* | 6.8 | -4.1 | -4.0
Cc1ccccc1CN1CCCCC(NC(=O)C2CCCCC2)C1=O (stereo not drawn) | x | x | 5.0 | 2.4 | x | x
O=C(NCCc1c[nH]c2ccccc12)OCc1cn(Cc2cc(F)cc(F)c2)nn1 | x | x | -1.6 | 0.2 | x | x
O=C(Nc1ccccc1)Nc1nc2ncccn2c1-c1ccc(F)c(F)c1 | x | x | -153.5 | -197.0 | x | x
O=C(NNC(=O)c1csc(-c2ccccc2)n1)c1ccccc1 | x | x | 4.3 | 11.0* | -10.2 | -4.8
Cc1sc(NC(=O)CCC(=O)O)c(C#N)c1C | -19.3 | 0.6 | 10.7* | -5.6 | -7.1 | 0.9
C[C@H](CO)N1C[C@H](C)[C@@H](CN(C)S(C)(=O)=O)Oc2c(NC(=O)Nc3ccc(C(F)(F)F)cc3)cccc2C1=O | 30.9 | -2.3 | 8.5 | 11.9* | -4.0 | 1.9
Cc1ccc(NC(=S)N2CCC(c3ccccc3)C2)c(Cl)c1 (stereo not drawn) | 4.1 | 0.8 | 1.0 | -2.8 | x | x
O=C(Nc1ccccc1)c1cc(C2CCCCN2S(=O)(=O)c2ccccc2)on1 (stereo not drawn) | x | x | 10.1* | 6.2 | -3.0 | -1.6
CCOC(=O)N1CCC(Nc2nc3ccccc3n3cnnc23)CC1 | -3.6 | 2.4 | 7.4 | 11.0* | -5.4 | -4.2
CCOC(=O)[C@]12CCCC3=C1N(CCC3)C(=O)[C@@H](CC(=O)NCC1CCCCC1)C2 | x | x | 2.8 | 2.3 | x | x
CCOC(=O)c1[nH]c(C)c(C(=O)Nc2ccc(F)cc2)c1C | 0.1 | -5.3 | 2.9 | -1.8 | x | x
CCSc1nnc(NC(=O)NC(C)(C(F)(F)F)C(F)(F)F)s1 | 5.2 | -1.1 | 2.7 | 0.0 | x | x
COc1ccc(OC)c(NC(=O)c2ccc(S(=O)(=O)N3CCOCC3)cc2)c1 | 16.5 | -0.7 | -2.0 | 1.1 | x | x
CC(C)Oc1ccc(Oc2ccc(C#C[C@H](C)N3C(=O)c4ccccc4C3=O)cc2)cn1 | x | x | 1.8 | 0.6 | x | x
O=C(CSCc1ccccc1Cl)N1CCN(c2ccccn2)CC1 | 36.9 | 0.4 | -2.7 | 1.0 | x | x
Cc1ncc([N+](=O)[O-])n1CCOC(=O)c1ccccc1 | 5.4 | -0.8 | 10.1* | 12.5* | -3.3 | 0.5
